SMILES strings stand for the structures.

Holding throughout (type): functional
The test system of experiment [1] is Staphylococcus aureus. Description: Antimicrobial activity against vancomycin intermediate Staphylococcus aureus NRS-4 expressing SCCmec type 2 element by microdilution method in presence of 50 mg/L calcium. Summed up:
(§1)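 Daptomycin MIC by CLSI broth microdilution in cation-adjusted Mueller-Hinton broth, supplemented with calcium to a final 50 mg/liter. Read visually as the lowest concentration with no visible growth. ATCC 29213 and E. faecalis ATCC 29212 served as controls. CA-MRSA and DNSSA isolates came from patients at the study hospital; VISA isolates came from NARSA.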

Experiment [2] concerns Staphylococcus aureus. Briefly: Antimicrobial activity against vancomycin intermediate Staphylococcus aureus NRS-403 expressing SCCmec type 2 element by microdilution method in presence of 50 mg/L calcium. Summed up: as §1
(Broth dilution looks for growth in wells or tubes with falling amounts of substance.)

Experiment [3] relates to Staphylococcus aureus. Description: Antimicrobial activity against vancomycin intermediate Staphylococcus aureus NRS-19 expressing SCCmec type 2 element by microdilution method in presence of 50 mg/L calcium. The essentials:
as §1

Experiment [4] concerns Staphylococcus aureus. Description: Antimicrobial activity against vancomycin intermediate Staphylococcus aureus NRS-18 expressing SCCmec type 2 element by microdilution method in presence of 50 mg/L calcium. Summed up: as §1
The test system of experiment [5] is Staphylococcus aureus. Description: Antimicrobial activity against vancomycin intermediate Staphylococcus aureus NRS-126 expressing SCCmec type 2 element by microdilution method in presence of 50 mg/L calcium. Summed up: as §1
For experiment [6], the system named is Staphylococcus aureus. Description: Bactericidal activity against daptomycin-nonsusceptible Staphylococcus aureus assessed as antibiotic concentration that reduced the number of viable cells by =>99.9% by colony count method in presence of 50 mg/L calcium. Summed up:
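MBC per CLSI following microdilution in cation-adjusted Mueller-Hinton broth with calcium added to 50 mg/liter final. Defined as the concentration giving ≥99.9% reduction in viable cells, judged from colony counts of the growth control well against Pearson rejection-value tables.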

Experiment [7] deals with Staphylococcus aureus. Description: Antimicrobial activity against vancomycin intermediate Staphylococcus aureus NRS-23 expressing SCCmec type 2 element by microdilution method in presence of 50 mg/L calcium. Summed up:
as §1

The subject of experiment [8] is Staphylococcus aureus. Description: Antimicrobial activity against community-acquired methicillin-resistant Staphylococcus aureus assessed as susceptible isolates by microdilution method in presence of 50 mg/L calcium. Summed up: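 Daptomycin MICs by CLSI broth microdilution in cation-adjusted Mueller-Hinton broth with calcium added to a final 50 mg/liter, read visually. Percentage susceptible among 92 CA-MRSA isolates assigned by CLSI breakpoints.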

Experiment [9] deals with Staphylococcus aureus. Briefly: Antimicrobial activity against vancomycin resistant Staphylococcus aureus VRS-1 expressing SCCmec type 2 element by microdilution method in presence of 50 mg/L calcium. The essentials: (§2)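 Broth microdilution per CLSI in cation-adjusted Mueller-Hinton broth supplemented with calcium to 50 mg/liter final. Antibiotic powders were reconstituted per CLSI. The MIC was read visually as the lowest drug concentration with no visible growth. S. aureus ATCC 29213 and E. faecalis ATCC 29212 served as control strains.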

Experiment [10] has as its system Staphylococcus aureus. Description: Antimicrobial activity against vancomycin resistant Staphylococcus aureus VRS-6 expressing SCCmec type 2 element by microdilution method in presence of 50 mg/L calcium. The essentials:
as §2

Experiment [11] relates to Staphylococcus aureus. Description: Antimicrobial activity against vancomycin-resistant Staphylococcus aureus assessed as susceptible isolates by microdilution method in presence of 50 mg/L calcium. The essentials:
as §2

In general, MIC refers to the lowest concentration that inhibits growth of the organism. As usually defined, the MBC is the smallest concentration meeting the test's criterion for killing. With `CCCCCCCCCC(=O)N[C@@H](Cc1c[nH]c2ccccc12)C(=O)N[C@H](CC(N)=O)C(=O)N[C@@H](CC(=O)O)C(=O)N[C@@H]1C(=O)NCC(=O)N[C@@H](CCCN)C(=O)N[C@@H](CC(=O)O)C(=O)N[C@H](C)C(=O)N[C@@H](CC(=O)O)C(=O)NCC(=O)N[C@H](CO)C(=O)N[C@@H]([C@H](C)CC(=O)O)C(=O)N[C@@H](CC(=O)c2ccccc2N)C(=O)O[C@@H]1C`, the minimum inhibitory concentration (MIC) came out at 1 µg/mL in [1]; 2 µg/mL in [2]; 2 µg/mL in experiment [3]; 1 µg/mL in experiment [4]; 2 µg/mL in experiment [5]; 2 µg/mL in experiment [7]. Besides, the MIC in experiment [9] and in experiment [10] was 1 µg/mL throughout. The MBC amounted to 4 µg/mL in experiment [6] and 5.94 µg/mL in experiment [6] (Staphylococcus aureus, read-out: MBC). Also, the MBC50 in experiment [6] was 8 µg/mL. Also, the Activity in experiment [8] and in experiment [11] was 100% each time.

The values are drawn from ChEMBL document CHEMBL1275598, “In vitro activity of ceftaroline against community-associated methicillin-resistant, vancomycin-intermediate, vancomycin-resistant, and daptomycin-nonsusceptible Staphylococcus aureus isolates” (2010).
